Laboratory results published in ChEMBL document CHEMBL4325856, “Synthesis of cinnamic amide derivatives and their anti-melanogenic effect in α-MSH-stimulated B16F10 melanoma cells” (Eur J Med Chem, 2019).
One block for each molecule: values may come before it. Active and inactive are the calls of the source. The calls are words filed in the database; no cut-off is given here.

How the values were obtained:
[1] = target: T1, Tyrosinase (Agaricus bisporus) (UniProt O42713); details: at 25 µM
T1 sequence (whole entry): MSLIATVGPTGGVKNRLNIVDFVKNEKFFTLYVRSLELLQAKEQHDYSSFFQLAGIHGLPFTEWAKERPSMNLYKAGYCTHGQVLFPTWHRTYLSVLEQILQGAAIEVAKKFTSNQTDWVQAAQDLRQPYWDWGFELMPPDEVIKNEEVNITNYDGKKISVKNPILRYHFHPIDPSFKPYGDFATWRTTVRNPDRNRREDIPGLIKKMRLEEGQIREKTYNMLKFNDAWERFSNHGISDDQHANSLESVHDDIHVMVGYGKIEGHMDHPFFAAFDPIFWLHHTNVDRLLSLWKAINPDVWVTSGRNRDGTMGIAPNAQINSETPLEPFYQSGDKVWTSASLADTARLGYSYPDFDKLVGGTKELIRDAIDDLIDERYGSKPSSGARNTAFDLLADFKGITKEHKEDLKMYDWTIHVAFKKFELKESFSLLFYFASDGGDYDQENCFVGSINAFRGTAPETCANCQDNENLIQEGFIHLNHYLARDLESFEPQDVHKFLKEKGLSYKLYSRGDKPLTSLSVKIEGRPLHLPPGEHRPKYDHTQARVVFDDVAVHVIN

B16-F10 [2] = experiment: Antimelanogenic activity in alpha-MSH-stimulated mouse B16F10 cells assessed as reduction in melanin content at 25 uM treated at 24 hrs post alpha-MSH stimulation and measured after 24 hrs relative to control; format: functional; design: scale not given: the % may be the effect or the level left
Outline: (§1)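 Cells grown in 24-well plates for 24 h, then stimulated with 1 µM α-MSH and treated with 0, 5, 10 or 25 µM test agent (kojic acid 25 µM as reference) for 24 h. Washed with PBS, melanin dissolved in 200 µL 1N NaOH, absorbance read at 405 nm. Triplicate; means ± SEM, one-way ANOVA with Tukey's test.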

[3] = target: T1, Tyrosinase (Agaricus bisporus); experiment: Potency index, ratio of compound effect to kojic acid effect for inhibition of mushroom tyrosinase at 25 uM using L-tyrosine as substrate
B16-F10 [4] = experiment: Cytotoxicity against mouse B16F10 cells assessed as reduction in cell viability at 5 to 25 uM after 24 hrs by WST8 assay; format: cell-based; details: b16-f10, 24 h
Outline: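 Murine B16F10 cells in DMEM with 10% FBS and penicillin/streptomycin at 37 °C, 5% CO2, in 96-well plates. Pre-cultured cells exposed to 0, 5, 10 or 25 µM for 24 h. WST-8 reagent then added for 30 min to 2 h, absorbance read at 450 nm, viability given as % of control. Triplicate; means ± SEM.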

B16-F10 [5] = experiment: Antimelanogenic activity in alpha-MSH-stimulated mouse B16F10 cells assessed as reduction in melanin content treated at 24 hrs post alpha-MSH stimulation and measured after 24 hrs; format: functional, cell-based
Outline: as §1

[6] = target: T2, Tyrosinase (Mus musculus) (UniProt P11344); experiment: Inhibition of tyrosinase in alpha-MSH-stimulated mouse B16F10 cells assessed as reduction in dopachrome production using L-DOPA as substrate measured after 24 hrs by spectrophotometric method
T2 sequence (whole entry): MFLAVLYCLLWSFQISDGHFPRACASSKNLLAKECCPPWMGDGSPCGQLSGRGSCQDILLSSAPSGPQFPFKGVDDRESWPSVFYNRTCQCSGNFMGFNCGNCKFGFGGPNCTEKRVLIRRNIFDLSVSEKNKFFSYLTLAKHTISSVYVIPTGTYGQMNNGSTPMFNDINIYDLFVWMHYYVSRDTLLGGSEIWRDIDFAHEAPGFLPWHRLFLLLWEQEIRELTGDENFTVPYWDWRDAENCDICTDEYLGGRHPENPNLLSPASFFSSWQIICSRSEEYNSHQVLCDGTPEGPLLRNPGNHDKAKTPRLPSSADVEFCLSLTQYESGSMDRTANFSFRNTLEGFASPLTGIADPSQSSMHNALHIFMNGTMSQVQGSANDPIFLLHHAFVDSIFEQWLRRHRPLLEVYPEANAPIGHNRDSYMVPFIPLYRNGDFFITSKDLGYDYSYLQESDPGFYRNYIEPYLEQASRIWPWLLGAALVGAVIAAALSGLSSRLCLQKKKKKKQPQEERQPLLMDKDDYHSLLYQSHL
Outline: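 B16F10 cells activated with 1 µM α-MSH, then given 0, 5, 10 or 25 µM test agent or 25 µM kojic acid for 24 h. Cells washed with PBS and lysed in 50 mM PBS pH 6.8 with 0.1 mM PMSF and 1% Triton X-100. Lysate frozen at -80 °C for 30 min, spun 12,000 rpm 30 min at 4 °C. Supernatant (80 µL) mixed with 20 µL 10 mM L-dopa, 37 °C for 30 min, OD read at 500 nm. Triplicate.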

[7] = target: T1, Tyrosinase (Agaricus bisporus); experiment: Competitive inhibition of mushroom tyrosinase at 10 to 40 nM using varying levels of L-tyrosine as substrate by Lineweaver-Burk plot analysis
Outline: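 Mushroom tyrosinase (200 units) with inhibitor at 10, 20 and 40 nM and L-tyrosine 0.03125 to 16 mM, in 50 mM potassium phosphate pH 6.5. Initial dopachrome formation rate taken as ΔOD475/min. Km and Vmax from Lineweaver–Burk plots (1/V vs 1/[S]); Ki from modified Michaelis–Menten equation. Triplicate.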

Tyrosinase = target: T3, Tyrosinase (Agaricus bisporus, UniProt O42713); experiment: Inhibition of mushroom tyrosinase using L-tyrosine as substrate incubated for 30 mins by spectrophotometric method
T3 sequence (O42713 whole entry): T1 sequence (whole entry)
Outline: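 Mushroom tyrosinase with test sample (final 25 µM) in substrate mix of 14.7 mM potassium phosphate buffer and 293 µM L-tyrosine (1:1, v/v), incubated 30 min at 37 °C. Dopachrome absorbance read at 450 nm; % inhibition calculated against untreated control. Kojic acid 25 µM and arbutin 400 µM as positive controls. Triplicate; means ± SEM.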

inhibition [1]: inactive
SMILES: O=C1CC(c2ccc(O)c(O)c2)c2ccccc2N1 (configuration not stated)

inhibition [1]: 29.7%
SMILES: COc1ccc(/C=C/C(=O)Nc2ccccc2)cc1O

Ratio [3]: 3
inhibition [1]: 82.9%
inhibition [6]: Dose-dependent effect
SMILES: COc1cc(/C=C/C(=O)NCc2ccccc2)ccc1O
Activity (B16-F10 [2]): 80.43%
Activity (B16-F10 [4]): Non-Toxic
Activity (B16-F10 [5]): Dose-dependent effect

inhibition [1]: 59%
SMILES: COc1cc(/C=C/C(=O)Nc2ccccc2)ccc1O

Ratio [3]: 3
inhibition [7]: Active
IC50 (Tyrosinase): 25.6 nM
inhibition [6]: Dose-dependent effect
SMILES: O=C(/C=C/c1ccc(O)cc1O)Nc1ccccc1
Activity (B16-F10 [2]): 63.97%
Activity (B16-F10 [4]): Non-Toxic
Activity (B16-F10 [5]): Dose-dependent effect

inhibition [1]: inactive
SMILES: O=C1CC(c2ccc(O)cc2)c2ccccc2N1 (configuration not stated)

inhibition [1]: inactive
SMILES: O=C(/C=C/c1ccc(O)c(O)c1)Nc1ccccc1

inhibition [1]: inactive
SMILES: CCN(CC)C(=O)/C=C/c1ccc(O)cc1

inhibition [1]: 61.9%
SMILES: CCN(CC)C(=O)/C=C/c1ccc(O)c(OC)c1

inhibition [1]: 10%
SMILES: O=C(/C=C/c1ccc(O)c(O)c1)NCc1ccccc1

SMILES: O=c1cc(CO)occ1O [KOJIC ACID]
Activity (B16-F10 [2]): 44.26%

inhibition [1]: inactive
SMILES: CCN(CC)C(=O)/C=C/c1ccc(O)c(O)c1

inhibition [1]: 20.7%
SMILES: CCN(CC)C(=O)/C=C/c1ccc(OC)c(O)c1

inhibition [1]: inactive
SMILES: COc1cc(C2CC(=O)Nc3ccccc32)ccc1O (configuration not stated)

inhibition [1]: 25.9%
SMILES: COc1ccc(C2CC(=O)Nc3ccccc32)cc1O (configuration not stated)

Ratio [3]: 3
inhibition [7]: Active
IC50 (Tyrosinase): 11.2 nM
inhibition [1]: 96.2%
inhibition [6]: Dose-dependent effect
SMILES: CCN(CC)C(=O)/C=C/c1ccc(O)cc1O
Activity (B16-F10 [2]): 78.07%
Activity (B16-F10 [4]): Non-Toxic
Activity (B16-F10 [5]): Dose-dependent effect

Ratio [3]: 3
inhibition [1]: 85.4%
inhibition [6]: Dose-dependent effect
SMILES: O=C(/C=C/c1ccc(O)cc1O)NCc1ccccc1
Activity (B16-F10 [2]): 65.84%
Activity (B16-F10 [4]): Non-Toxic
Activity (B16-F10 [5]): Dose-dependent effect

inhibition [1]: inactive
SMILES: O=C(/C=C/c1ccc(O)cc1)NCc1ccccc1

inhibition [1]: 31.5%
SMILES: COc1ccc(/C=C/C(=O)NCc2ccccc2)cc1O
